# Source: PubChem (several laboratories)
# An excerpt weighted towards active compounds, which were near 1.7% of everything screened.
# STEP block: blocks human striatal-enriched tyrosine phosphatase. recombinant STEP, OMFP fluorogenic substrate, fluorescence. P54829. inhibition, % at 20 µM. hit rate 0.25% among 360,000. AID 588621;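 active = inhibition at 20 µM, scaled per plate between control wells, above about 37%, limit read from the data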;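 also: 0% = DMSO with enzyme and substrate and 100% = substrate only without enzyme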
#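 System: STEP (striatal-enriched tyrosine phosphatase) enzyme, cell-free; medium: Bis-Tris pH 6.0 buffer with DTT, detergent; dosing: 20 µM, 1% DMSO; times: reaction 20 min, ambient temperature; detection: fluorescence, 480/540 nm; read-out basis: normalized % inhibition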
# Scp1 inh: inhibitors of human Scp-1 phosphatase | inhibition, % at 20 µM | hit rate 0.88% among 340,000 | Recombinant Scp1, phosphopeptide, malachite green phosphate absorbance | AID 493091 | Q9GZU7;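 active = inhibition above about 50% at 20 µM, limit read from the data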;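 also: plate controls were DMSO wells with enzyme for no effect and wells lacking enzyme for full effect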
# Target sequence (Q9GZU7 76-261 limits assumed): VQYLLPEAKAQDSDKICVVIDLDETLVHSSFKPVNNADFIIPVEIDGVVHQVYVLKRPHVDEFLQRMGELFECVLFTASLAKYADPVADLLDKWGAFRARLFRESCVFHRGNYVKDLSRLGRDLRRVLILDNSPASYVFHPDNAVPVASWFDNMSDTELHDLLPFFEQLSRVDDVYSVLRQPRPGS
#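 Times: enzyme reaction 45 min at room temperature, colour 5 min, stabilisation 30 min. Material: SCP-1 catalytic fragment, aa 76-261. Medium: Acidic Tris acetate buffer with magnesium and detergent. Signal: colorimetric free-phosphate detection, absorbance 630 nm. Read-out basis: % inhibition of SCP-1 phosphate liberation. Reagent: Phosphorylated 17-residue peptide substrate.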
# SUMO1 PPI mod: alters human SUMO1 binding to SIM partners | hit rate 0.33% among 360,000 | SUMO1 binding to a labelled peptide, TR-FRET, 1 h | P63165 | inhibition, % at 20 µM | AID 602429; in the data active = inhibition above about 37%
# Target sequence (P63165 whole entry, looked up): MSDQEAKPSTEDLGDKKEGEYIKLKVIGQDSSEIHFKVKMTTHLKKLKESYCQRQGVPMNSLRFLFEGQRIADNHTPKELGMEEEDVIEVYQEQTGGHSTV
# LMPTP inh: LMPTP (human) inhibition; P24666; recombinant LMPTP-A, OMFP fluorogenic substrate, fluorescence intensity; inhibition, % at 20 µM; hit rate 0.22% among 360,000;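 active = compounds that cut the enzyme signal by at least half of the control window in the single-dose screen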;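 also: plate controls were DMSO wells with enzyme plus substrate for no effect and substrate without enzyme for full effect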
#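 Test system: LMPTP-A phosphatase enzyme. Amount: LMPTP-A at 0.625 nM final in the reaction. Reagent: OMFP substrate, 400 µM final. Times: 50 min at room temperature. Signal: endpoint fluorescence intensity from OMFP dephosphorylation. Read-out basis: % inhibition. Benchmarks: no-enzyme and uninhibited controls.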
# DNMT1 inh: DNMT1 (human) enzyme inhibition. DNMT1 molecular beacon, Hinp1I cleavage, fluorescence. inhibition (reported as % activation of signal), % at 10 µM. hit rate 0.83% among 360,000; in the data active = inhibition above about 50%
# CASP6 VEID inh: caspase-6 (human) enzyme inhibition | P55212 | purified caspase-6, Z-VEID-R110 cleavage fluorescence | inhibition, % at 12.5 µM | hit rate 0.53% among 350,000;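 active = mean inhibition across replicates at least about 35%, with every replicate also reaching that limit, limit read from the data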;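 also: 0% = median of neutral control wells and 100% = no fluorescence left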
# The depositor's hits bear a star; / = no result given.
SMILES,STEP block,Scp1 inh,SUMO1 PPI mod,LMPTP inh,DNMT1 inh,CASP6 VEID inh
O=C(O)c1cccc2cccc(-c3c4ccc(=O)c(O)c-4oc4c(O)c(O)ccc34)c12,99*,104*,119*,95*,70*,99*
Cc1[nH][nH]c(=O)c1C(c1ccc(-c2cccc(Cl)c2)o1)c1c(C)[nH][nH]c1=O,3,-16,-4,5,34,/
COc1ccc2c(C)cc(SCC(=O)N3CCOCC3)nc2c1,-5,3,1,0,1,/
CC(C)=CCC/C(C)=C/C=N/NC(=O)c1ccccc1[N+](=O)[O-],6,-4,-13,1,2,/
O=C(/C=C/c1cccc([N+](=O)[O-])c1)c1cccs1,-2,-10,-12,1,2,1
CS(=O)(=O)c1ccc(C(=O)OCC(=O)NCc2cccs2)cc1[N+](=O)[O-],22,-3,-13,0,71*,1
O=C(NC1CCCC1)c1cnn2c(C(F)(F)F)cc(-c3ccc4c(c3)OCO4)nc12,-1,-5,-2,2,51*,1
CCN1[C@H](C(=O)NCc2cccc(OC)c2)[C@@H](CO)[C@@H]2Cn3c(ccc(C4=CCCCC4)c3=O)[C@@H]21,/,/,/,/,/,1
Nc1nnc(CCOc2ccccc2Cl)s1,-3,0,0,-1,2,/
COc1cccc(-c2cc3c(-n4cccc4)ncnc3o2)c1,5,-14,-10,5,-8,/
Fc1ccc(/C=N/NC(=S)Nc2cccnc2)cc1,0,4,-5,1,0,48*
CCCCn1c(NC(C)=O)c(C#N)c2nc3ccccc3nc21,1,-1,12,1,-18,/
CC(=O)Nc1ccc(NC(=O)COC(=O)c2ccc([N+](=O)[O-])o2)cc1,-4,-3,-27,-2,-4,54*
Cc1cccn2c(=O)c(/C=N/O)c(Nc3ccccc3F)nc12,2,-11,52*,16,11,-2
Cc1csc(N/N=C\c2cccnc2)n1,0,5,-5,1,-3,6
CCCCCCCCCCCC1N=C(N)NC(CCCO)=C1C(=O)OC (stereo unspecified),13,5,103*,4,-13,11
C/C(CC(=O)Nc1cc(Cl)ccc1Cl)=N\NC(=O)c1ccco1,0,1,2,1,-2,/
O=C(CCNS(=O)(=O)c1ccc(Br)cc1)NC1CCCCC1,-2,3,1,0,1,-1
CC(=O)OCC1=C(C(=O)O)N2C(=O)C(NC(=O)c3ccc(F)cc3)C2SC1 (stereo unspecified),0,15,0,1,2,4
COc1ccc(CNc2oc(Cc3cccc4ccccc34)nc2C#N)cc1,6,-9,1,3,-12,/
CCC(=O)Oc1ccc2c(c1)O/C(=C\c1ccco1)C2=O,2,-7,-18,2,34,59*
CO[C@H]1CN(C)C(=O)c2cc(NC(C)=O)ccc2OC[C@H](C)N(S(=O)(=O)c2cn(C)cn2)C[C@H]1C,/,/,/,/,/,36*
Cc1noc(C)c1C(=O)N(C)C[C@@H]1OCc2ccccc2-c2c(n(C)c3ccccc23)C(=O)N([C@H](C)CO)C[C@@H]1C,/,/,/,/,/,2
CSc1cccc(NC(=S)N2CCC(N(C)C3CCCCC3)CC2)c1,6,-1,-2,2,4,-21
CCCCCn1nnnc1-c1nc2cc(C)c(C)cc2[nH]c1=O,/,/,-17,-1,/,42*
O=C(Oc1ccc(/C=N/Nc2ccccc2)cc1)c1ccccc1,-1,-4,-2,1,0,/
O=C(CSc1nnc(SCc2ccccc2Cl)s1)N/N=C/c1ccc(C(=O)O)cc1,1,6,-5,2,0,3
COc1ccc(Br)cc1C1CC(=O)N2CN(Cc3ccccc3)CSC2=C1C#N (stereo unspecified),46*,-12,6,10,-18,1
Cc1ccc(S(=O)(=O)N(CC(=O)Nc2ccccc2C(=O)O)c2cccc(Cl)c2C)cc1,-3,-9,10,-1,1,47*
